Data set [1] in a line: Drug level in human liver microsomes treated with 8-Chloro-2-(3-methoxy-d3-phenyl)-2,5-dihydro-3H-pyrazolo[4,3-c]quinolin-3-one after 60 mins by LC-MS analysis. Format: ADME. Conditions: 1 h; call rule not given here.
Data set [2] in a line: Drug level in mouse liver microsomes treated with 8-Chloro-2-(3-methoxy-d3-phenyl)-2,5-dihydro-3H-pyrazolo[4,3-c]quinolin-3-one after 60 mins by LC-MS analysis. Format: ADME. To be noted: 1 h.
Data set [3] has as its system Rattus norvegicus. The data set can be described thus: Toxicity in Wistar rat assessed as average swim speed at 10 mg/kg, ip administered for 45 mins by cued water-maze apparatus method (reference value: 0.21 +/- 0.01 meter/s). Format: organism-based. To be noted: in vivo, 0.75 h.
A short description of data set [4]: Cmax in Wistar rat brain at 10 mg/kg, ip administered as single dose measured at 5 to 720 mins post dose by HPLC-MS/MS analysis. Type of data set: ADME, organism-based. More on the design: dose 10 mg/kg, route intraperitoneal. The method, boiled down:
(§1)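 Male Wistar rats (250-350 g) given a single 10 mg/kg i.p. dose of a 5 mg/ml suspension in 85% distilled water, 14% propylene glycol, 1% Tween 80. Three rats per time point (5, 20, 60, 180, 720 min). Blood and brain were collected after sacrifice. Drug was recovered by solid phase extraction and quantified by HPLC-MS/MS.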

Data set [5] can be described thus: Terminal elimination half-life in Wistar rat brain at 10 mg/kg, ip administered as single dose by HPLC-MS/MS analysis. Type of data set: ADME, organism-based. Conditions: read-out: beta t1/2 (converted). The method, boiled down: (§2)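 Male Wistar rats (250–350 g) received a single i.p. dose of 10 mg/kg as a 5 mg/ml suspension in 85% water, 14% propylene glycol and 1% Tween 80. Three rats per time point were sacrificed at 5, 20, 60, 180 and 720 min for plasma and brain. Samples were cleaned up by solid-phase extraction and quantified by HPLC-MS/MS.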

In the next data set the test system is HEK-293T. The data set can be described thus: Cytotoxicity against HEK293T cells assessed as reduction in cell viability up to 400 uM after 48 hrs by CellTiter-Glo assay. Type of data set: cell-based. Conditions: human. The gist of the method: (§3)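 HEK293T and HepG2 cells grown in high-glucose DMEM with non-essential amino acids, 10 mM HEPES, penicillin/streptomycin and 10% heat-inactivated FBS. Cells were harvested with trypsin and plated; compound was pin-transferred 3 h later. Incubation was 48 h, then CellTiter-Glo luminescence was read. Controls were DMSO (negative) and a cytotoxic aminoketone (positive). Quadruplicates, three independent runs, normalized to controls, nonlinear regression.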

For data set [6], the system named is Rattus norvegicus. The data set can be described thus: Toxicity in Wistar rat assessed as total distance traveled at 10 mg/kg, ip administered for 45 mins measured for 5 min by elevated plus maze method (reference value: 6.71 +/- 0.56 meter). Type of data set: organism-based. Conditions: in vivo.
In data set [7] the target is Voltage-gated inwardly rectifying potassium channel KCNH2 (Homo sapiens, UniProt Q12809). The data set can be described thus: Displacement of [3H]-dofetilide from human ERG expressed in HEK cell membranes at >10 uM after 60 to 90 mins by scintillation counting.
Voltage-gated inwardly rectifying potassium channel KCNH2, sequence (Q12809 whole entry): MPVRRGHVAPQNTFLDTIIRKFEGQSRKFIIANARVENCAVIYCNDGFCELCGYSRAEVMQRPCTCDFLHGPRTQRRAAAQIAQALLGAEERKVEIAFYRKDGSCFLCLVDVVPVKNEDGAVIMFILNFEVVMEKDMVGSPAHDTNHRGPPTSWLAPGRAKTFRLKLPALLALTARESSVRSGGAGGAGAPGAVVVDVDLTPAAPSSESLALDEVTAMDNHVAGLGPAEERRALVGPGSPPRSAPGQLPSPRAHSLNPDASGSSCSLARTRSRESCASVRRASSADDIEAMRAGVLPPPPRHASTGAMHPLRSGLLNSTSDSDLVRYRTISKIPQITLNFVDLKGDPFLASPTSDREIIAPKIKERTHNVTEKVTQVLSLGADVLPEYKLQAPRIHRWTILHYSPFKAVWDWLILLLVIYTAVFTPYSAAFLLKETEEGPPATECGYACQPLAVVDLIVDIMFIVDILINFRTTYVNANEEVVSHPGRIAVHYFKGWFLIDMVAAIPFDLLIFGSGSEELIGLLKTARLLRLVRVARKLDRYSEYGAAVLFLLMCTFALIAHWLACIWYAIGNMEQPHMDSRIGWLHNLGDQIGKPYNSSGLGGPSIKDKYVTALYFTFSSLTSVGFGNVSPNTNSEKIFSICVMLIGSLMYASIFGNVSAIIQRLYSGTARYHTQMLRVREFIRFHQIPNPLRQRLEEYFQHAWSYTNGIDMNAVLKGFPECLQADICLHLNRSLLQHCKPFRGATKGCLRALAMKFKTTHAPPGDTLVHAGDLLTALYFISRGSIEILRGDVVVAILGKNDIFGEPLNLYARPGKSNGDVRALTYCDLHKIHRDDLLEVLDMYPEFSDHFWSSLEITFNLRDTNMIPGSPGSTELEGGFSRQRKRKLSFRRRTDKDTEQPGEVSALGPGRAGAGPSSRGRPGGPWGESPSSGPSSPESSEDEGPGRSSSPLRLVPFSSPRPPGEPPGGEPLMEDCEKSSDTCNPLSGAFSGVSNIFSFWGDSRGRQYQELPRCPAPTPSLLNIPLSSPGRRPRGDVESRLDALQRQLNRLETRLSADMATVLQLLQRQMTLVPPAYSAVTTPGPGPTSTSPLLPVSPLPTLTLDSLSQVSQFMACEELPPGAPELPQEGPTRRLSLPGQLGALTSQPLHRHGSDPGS
The next data set has as its system Mus musculus. The data set can be described thus: Neurotoxicity in Swiss Webster mouse assessed as induction of motor impairment at 60 mg/kg administered via oral gavage measured after 10 to 60 mins by rotarod method. To be noted: in vivo. Type of data set: toxicity, organism-based.
The test system of data set [8] is Rattus norvegicus. The data set can be described thus: Toxicity in Wistar rat assessed as open arm entries at 10 mg/kg, ip administered for 45 mins measured for 5 min by elevated plus maze apparatus method (reference value: 23.07 +/- 5.47%). Type of data set: organism-based. Conditions: in vivo.
Data set [9] is described as follows: AUC (0 to 12 hrs) in Wistar rat plasma at 10 mg/kg, ip administered as single dose by HPLC-MS/MS analysis. Type of data set: ADME, organism-based. More on the design: time < 12 hr, dose 10 mg/kg, route intraperitoneal.
The nature of data set [10]: Tmax in Wistar rat plasma at 10 mg/kg, ip administered as single dose by HPLC-MS/MS analysis. Format: ADME, organism-based. The gist of the method: as §2
For the next data set, the system named is Liver. The data set can be described thus: Half life in mouse liver microsomes at 10 uM by LC-MS/MS analysis. Format: ADME, microsome. The gist of the method: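 Compound at 10 μM final was preincubated 5 min at 37 °C with NADPH regenerating system in phosphate buffer, pH 7.4. Human or mouse liver microsomes (0.5 mg/mL protein) were added to start the reaction. Samples were taken at 0 (no microsomes) and 10–60 min and measured by LC-MS/MS against an internal standard. Half-life = 0.693/k, with k the slope of ln peak-area ratio versus time. Three experiments, each in duplicate.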

Data set [11] in a line: Terminal elimination half-life in Wistar rat plasma at 10 mg/kg, ip administered as single dose by HPLC-MS/MS analysis. Type of data set: ADME, organism-based. Conditions: read-out: beta t1/2 (converted). The method, boiled down: as §2
The nature of data set [12]: Metabolic stability in mouse liver microsomes assessed as parent compound remaining at 10 uM after 60 mins by LC-MS analysis. Type of data set: ADME, microsome. Conditions: read-out: Stability. The gist of the method:
(§4)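 The 60 min samples of the microsomal incubation (10 μM compound, human or mouse liver microsomes at 0.5 mg/mL, NADPH regenerating system, 37 °C) were analysed by LC-MS. Detection used SIM mode with dual ESI/APCI ionization, calibrated to the retention times and masses of the parent and its O-demethylated metabolites. Peak intensities were measured.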

Data set [13] is described as follows: Cmax in Wistar rat plasma at 10 mg/kg, ip administered as single dose measured at 5 to 720 mins post dose by HPLC-MS/MS analysis. Format: ADME, organism-based. Set-up: dose 10 mg/kg, route intraperitoneal. The gist of the method: as §1
The subject of data set [14] is Rattus norvegicus. The data set can be described thus: Toxicity in Wistar rat assessed as closed arm entries at 10 mg/kg, ip administered for 45 mins measured for 5 min by elevated plus maze apparatus method (reference value: 3.63 +/- 0.42). Format: organism-based. Conditions: in vivo.
The test system of data set [15] is Rattus norvegicus. The data set can be described thus: Toxicity in Wistar rat assessed as grip strength by measuring peak force of pull necessary to overcome strength of animal's grip at 10 mg/kg, ip (reference value: 2.79 +/- 0.16 kg/kg). Format: organism-based. Conditions: in vivo.
Data set [16] deals with Rattus norvegicus. The data set can be described thus: Toxicity in Wistar rat assessed as peripheral ring distance at 10 mg/kg, ip administered for 45 mins by cued water-maze method (reference value: 67.44 +/- 4.60%). Type of data set: organism-based. Conditions: in vivo, 0.75 h.
The subject of another data set is HepG2. The data set can be described thus: Cytotoxicity against human HepG2 cells assessed as reduction in cell viability up to 400 uM after 48 hrs by CellTiter-Glo assay. To be noted: hepg2, 48 h. Type of data set: cell-based. The method, boiled down: as §3
Data set [17] can be described thus: Tmax in Wistar rat brain at 10 mg/kg, ip administered as single dose by HPLC-MS/MS analysis. Type of data set: ADME, organism-based. The gist of the method: as §2
In data set [18] the test system is Rattus norvegicus. The data set can be described thus: Hyperlocomotor activity in Wistar rat assessed as total distance travelled at 10 mg/kg, ip after 60 mins. Format: ADME, organism-based. To be noted: in vivo, 1 h.
Data set [19] is described as follows: Metabolic stability in human liver microsomes assessed as parent compound remaining at 10 uM after 60 mins by LC-MS analysis. Type of data set: ADME, microsome. Conditions: read-out: Stability. The method, boiled down: as §4
Another data set relates to Brain. The data set can be described thus: AUC (0 to 12 hrs) in Wistar rat brain at 10 mg/kg, ip administered as single dose by HPLC-MS/MS analysis. Type of data set: ADME, organism-based. Set-up: dose 10 mg/kg, time < 12 hr, route intraperitoneal. To be noted: in vivo.
Data set [20] can be described thus: Ratio of brain AUC (0 to t) to plasma AUC (0 to t), Kp of the compound in Wistar rat at 10 mg/kg, ip administered as single dose by HPLC-MS/MS analysis. Type of data set: ADME, organism-based.
Data set [21] concerns Rattus norvegicus. The data set can be described thus: Toxicity in Wistar rat assessed as total distance traveled at 10 mg/kg, ip administered for 45 mins by cued water-maze method (reference value: 8.04 +/- 1.16 meter). Type of data set: organism-based. Conditions: in vivo, 0.75 h.

Results on 2 compounds are retold here after ChEMBL document CHEMBL4033790, “Design and Synthesis of Novel Deuterated Ligands Functionally Selective for the γ-Aminobutyric Acid Type A Receptor (GABAAR) α6 Subtype with Improved Metabolic Stability and Enhanced Bioavailability” (J Med Chem, 2018).

Regarding `O=c1c2c[nH]c3ccc(Cl)cc3c-2nn1-c1cccc(O)c1`, the Drug metabolism entry in [1] and in [2] was “Metabolite_Detected” throughout.

`[2H]C([2H])([2H])Oc1ccccc1-n1nc2c3cc(Cl)ccc3[nH]cc-2c1=O`: the Activity with Rattus norvegicus [3] is 0.22 meter/s; with HEK-293T, “Non-Toxic”; in the data set on Rattus norvegicus [6], 6.14 m; with Mus musculus, “Non-Toxic”; in the data set on Rattus norvegicus [8], 20.6%; in the data set on Rattus norvegicus [14], 3.5. In addition, the Activity in the data set with Rattus norvegicus [15] is 2.66 kg/kg; in the data set with Rattus norvegicus [16], 69.34%; in the data set with HepG2, “Non-Toxic”; in the data set with Rattus norvegicus [18], “Non-Toxic”; in the data set on Rattus norvegicus [21], 9.93 m. Further, the Cmax in data set [4] stood at 65.6 ng/g; in data set [13], 434 ng/mL. Further, the results for the half-life in data set [5] and in data set [11] were 5.54 h and 3.66 h, respectively. For the same compound, in [7], the “inhibition (INH)” value was “Not Active”. This compound had an AUC(0-t) at 12 h in [9] of 1800 ng·h/mL. The Tmax in data set [10] and in data set [17] was 0.78 h in each case. In the data set with Liver, this compound registered a t1/2 of 16.6 h. For the same compound, the remaining at 1 h, 10 µM worked out at 94.9% in [12] and 94.8% in data set [19]. In the data set with Brain, this compound gave an AUC of 269.03 ng·h/g. Moreover, in data set [20], the Kp worked out at 0.15.
